Source: PubChem
Casp6 inh: human caspase-6 inhibitors, primary screen, biochemical, VEID-R110 fluorescence, single point, set 2; P55212; 0.53% of 350,000 active; AID 686996, 2013; purified caspase-6, Z-VEID-R110 cleavage fluorescence; inhibition, % at 12.5 µM;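 active means mean inhibition across replicates at least about 35%, with every replicate also reaching that limit, limit read from the data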;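 further: 0% = median of neutral control wells and 100% = no fluorescence left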
Target sequence (P55212 24-179 limits assumed): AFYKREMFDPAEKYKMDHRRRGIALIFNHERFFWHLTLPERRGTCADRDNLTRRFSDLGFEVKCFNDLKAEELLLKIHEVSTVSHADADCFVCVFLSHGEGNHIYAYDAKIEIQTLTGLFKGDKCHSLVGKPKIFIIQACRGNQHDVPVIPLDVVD
Target sequence (P55212 194-293 limits assumed): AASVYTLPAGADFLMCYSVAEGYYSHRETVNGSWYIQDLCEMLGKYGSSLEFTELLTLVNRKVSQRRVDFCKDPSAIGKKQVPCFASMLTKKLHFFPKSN
TDP2 inh: human TDP2 enzyme inhibitors, primary screen, biochemical, epi absorbance, recombinant enzyme; T5PNP hydrolysis, p-nitrophenol absorbance 415 nm; inhibition, % at 12.8 µM; 0.34% of 370,000 active; AID 720702, 2013;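 active means inhibition above the mean of all tested compounds plus 3 SD, set per campaign, cut at about 25% in these data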;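 further: 0% = DMSO with enzyme and 100% = buffer with substrate but no TDP2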
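Evaluation: % inhibition relative to enzyme-containing and enzyme-free wells. Material: recombinant human TDP2. Benchmarks: enzyme-free and DMSO wells. Timing: enzyme reaction with compound for 2 h at 37 °C. Compound dosing: 12.8 µM only. Measured by: p-Nitrophenol epi absorbance. Reagent: T5PNP substrate at 5 mM, a TopII-DNA adduct mimic. Replication: single well per compound.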
NSD2 HMT inh: NSD2 histone methyltransferase inhibitors, primary screen, biochemical, AlphaScreen, single concentration, set 2 | Histone-lysine N-methyltransferase NSD2 (Homo sapiens), O96028 | NSD2 peptide methylation, 120 min | inhibition, % at 12.5 µM | 0.54% of 310,000 active; in the data active means inhibition above about 50%
LEDGF integ inh: blockers of LEDGF/p75-dependent integrase strand transfer – biochemical, TR-FRET, high throughput, primary screen; HIV-1 integrase (with human LEDGF/p75); TR-FRET IN-LEDGF/p75 DNA integration, Eu/Cy5; inhibition, % at 3.7 µM; 0.64% of 370,000 active; AID 743269, 2014;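 active means inhibition above the screen-wide mean plus 3 SD, cut at about 13% in these data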;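 further: signal is the Cy5 over europium emission ratio at 671 and 618 nm; 0% = plate median of compound wells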
UCH37 DUB inh: inhibitors of human UCH37 deubiquitinase, primary screen, biochemical, Ub-AMC cleavage, fluorescence. Ubiquitin carboxyl-terminal hydrolase isozyme L5 (Homo sapiens), Q9Y5K5. purified proteasome/UCH37. inhibition, % (no concentration beside the values). 0.33% of 330,000 active;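 active means mean inhibition over replicate wells above about 20%, limit read from the data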;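 further: 0% = compound-free wells with enzyme and 100% = wells lacking proteasome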
Target sequence (Q9Y5K5 whole entry, looked up): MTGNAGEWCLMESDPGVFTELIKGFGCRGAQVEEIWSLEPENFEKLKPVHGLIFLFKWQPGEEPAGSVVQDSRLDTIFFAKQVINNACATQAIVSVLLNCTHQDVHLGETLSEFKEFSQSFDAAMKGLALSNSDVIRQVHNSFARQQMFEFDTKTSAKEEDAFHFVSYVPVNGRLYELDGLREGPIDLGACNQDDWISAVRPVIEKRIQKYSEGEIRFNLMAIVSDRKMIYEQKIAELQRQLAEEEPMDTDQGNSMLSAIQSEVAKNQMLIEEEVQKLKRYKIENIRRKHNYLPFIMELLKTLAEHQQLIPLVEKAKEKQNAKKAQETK
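Schedule: 30 min plus 25 min, room temperature / Material: human UCH37 within purified proteasomes / Technique: AMC fluorescence intensity at 355/460 nm / Buffer or medium: pH 7.4 Tris-HCl (50 mM) with ovalbumin, ATP-MgCl2, DTT / Controls: wells without proteasome as full block, compound-free enzyme plus substrate as uninhibited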
* hit, by the source's call; i = inactive; nt = not tested or not shown; ! = a repeat was not active. Rows were chosen to be rich in hits. Some 1.3% of all compounds tested hit in one or more screens of this group.

SMILES	Casp6 inh	TDP2 inh	NSD2 HMT inh	LEDGF integ inh	UCH37 DUB inh
CCCc1nnc(NC(=O)CCC(=O)N2CCCCCC2)s1	nt	2	0	0	0
COC(CN(C(=O)CCl)C(C(=O)NC1CCCC(C)C1C)c1ccc(C)cc1)OC (configuration not stated)	nt	nt	nt	nt	22*
Cc1cc(Cl)ccc1NC(=S)NCc1ccccc1	nt	7	-2	-5	3
CCC(CC)C(=O)Nc1cccc(C(C)=NNC(=O)c2ccc(C)s2)c1	nt	nt	nt	nt	-7
Cc1cc(C)cc(-n2cccc2/C=C2/C(=N)N3C(=NC2=O)SN=C3S(C)(=O)=O)c1	37*	-7	47	-1	2
Cc1ccc(C)c(N2CCN(C(=O)CCS(=O)(=O)c3ccc4c(c3)NC(=O)CO4)CC2)c1	71*	-22	-1	-3	2
O=C(NN=Cc1coc2ccccc2c1=O)c1ccncc1	nt	nt	nt	nt	-29
Cc1ccc(-c2nnc(SCC(=O)NN=Cc3ccccc3C(=O)O)n2-c2ccccc2)cc1	nt	nt	nt	nt	5
CC(=NNC(=O)c1cc(C(C)C)[nH]n1)c1ccncc1	nt	nt	nt	nt	0
CCC(O)CC(C(=O)NNc1ccccc1)C(=O)NNc1ccccc1 (configuration not stated)	0	-11	-3	2	30*
CCOc1cc(C=NNC(=O)c2ccc(O)cc2)ccc1Oc1nc(Cl)ncc1F	nt	nt	nt	nt	1
O=CC(O)C1OC(=O)C(O)C1O (configuration not stated)	41*	-2	nt	3	nt
COc1ccc(Cl)cc1NC(=O)CN(C)C(=O)c1cc(-c2ccncc2)nc2ccccc12	-5	-3	25	16*	5
CC1CCN(C(=O)c2[nH]cnc2C(=O)NCc2ccc(CNC(=O)OC(C)(C)C)cc2)CC1	-1	2	nt	-1	28*
Fc1ccc(C=NN2CCOCC2)c(F)c1	nt	nt	nt	nt	2
O=C(NN=C1CCCc2ccccc21)C(c1ccccc1)c1ccccc1	nt	nt	nt	nt	1
Clc1nc2sccn2c1C=Nn1cnc2ccccc21	nt	nt	nt	nt	-6
CC(=NNC(=O)c1nc2ccccn2c1C)c1cccc([N+](=O)[O-])c1	nt	nt	nt	nt	5
CCN1/C(=C\c2ccc3cc(C)ccc3[n+]2CC)Sc2cc(C)c(C)cc21	-25	5	54*	-1	12
CCC(=NNC(=O)c1nnn(-c2nonc2N)c1CN(C)c1ccccc1)c1ccccc1	nt	nt	nt	nt	4
O=C(O)c1cccc(Cn2c(Cl)c(/C=N/NC(=O)c3cc4ccccc4cc3O)sc2=O)c1	42*	15	34	4	nt
COc1cccc(-c2cc(C(=O)N3CCc4ccccc4C3)no2)c1	nt	-2	-8	8	22*
CC(C)(C)OC(=O)N1CCC(NC(=O)c2nc[nH]c2C(=O)N2CCc3ccccc3C2)CC1	8	1	nt	-3	29*
O=C(O)c1cc(S(=O)(=O)NCC2COc3ccccc3O2)ccc1Cl (configuration not stated)	0	15	-2	-1	2
O=C(NNC1=NS(=O)(=O)c2ccccc21)c1ccccc1	0	-14	-26	-2	9
SMILES	Casp6 inh	TDP2 inh	NSD2 HMT inh	LEDGF integ inh	UCH37 DUB inh
Cc1[nH]c2ccccc2c1C=NNc1nc(Nc2ccccc2)nc(N2CCOCC2)n1	nt	nt	nt	nt	2
Nc1nnnn1N=Cc1ccc(N2CCCCC2)c([N+](=O)[O-])c1	nt	nt	nt	nt	9
O=C(Nc1ccc(O)cc1)c1ccccc1OCc1ccccc1	0	4	1	-2	4
CCOC(=O)c1sc2nc(C)nc(NCc3ccccc3OC)c2c1C	9	9	0	4	-21
O=C(O)CN1C(=O)/C(=C\c2cn(CC(=O)N3CCOCC3)c3ccccc23)SC1=S	-1	-3	3	4	24*
Cc1cc(O)c(C=NNc2ccc(Cl)cc2)c(=O)o1	nt	nt	nt	nt	7
COc1ccc(NC(=O)CC(C)=NNC(=O)COc2ccc(OC)cc2)cc1	nt	nt	nt	nt	0
O=C1N/C(=C\c2ccc(O)cc2)C(=O)c2ccccc21	83*	nt	1	nt	87*
Cc1ccc(C(=O)O)cc1NC(=S)NC(=O)c1ccc(COc2ccccc2)cc1	38*	-4	45	0	3
CCCCC[C@H](O)/C=C/C1C(=O)C=C[C@H]1C/C=C\CCCC(=O)OC (some centres not stated)	53*	-14	nt	7	6
N#Cc1cc2nc(O)c(O)nc2cc1[N+](=O)[O-]	8	2	nt	3	8
CCC(CC)COC(=O)C1=C(C)NC(=O)NC1c1cc(OC)ccc1OC (configuration not stated)	68*	7	-2	0	-51
COc1cc(/C=C2\SC(=O)NC2=O)ccc1Oc1ccc([N+](=O)[O-])cc1[N+](=O)[O-]	39*	-4	nt	-2	3
COc1ccc(C=NNC(=O)c2sc(N)nc2C)cc1OC	nt	nt	nt	nt	9
COc1ccc(C(C)=NNS(=O)(=O)c2ccccc2)c(OC)c1	nt	nt	nt	nt	3
Cc1cc(/C=C(\C#N)C(N)=O)c(C)n1-c1ccc(N2CCOCC2)c([N+](=O)[O-])c1	nt	1	4	-2	7
Cc1nn(-c2ccccc2)c(C)c1C=NNC(=O)c1cc(C(C)(C)C)[nH]n1	nt	nt	nt	nt	3
Br/C(C=NNc1nc2ccccc2[nH]1)=C\c1ccccc1	nt	nt	nt	nt	-3
COC(=O)CN1C(=O)COc2ccc(S(=O)(=O)N3CCCCC3)cc21	52*	4	-3	-2	nt
CN1CCN(NC(=O)Nc2ccc(F)cc2)CC1	48*	-15	nt	-8	4
CC(=NNC(=O)c1ccco1)c1cc2ccccc2o1	nt	nt	nt	nt	8
c1coc(-c2nc3ccccc3nc2-c2ccco2)c1	69*	28*	nt	48*	-137
Nc1nonc1-n1nnc(C(=O)NN=Cc2ccc(Cl)cc2Cl)c1CN1CCCC1	nt	nt	nt	nt	3
CC(Cc1ccccc1)=NNC(=O)CNC(=O)c1ccc(Cl)cc1Cl	nt	nt	nt	nt	4
COCCCN(C(=O)c1cc(-c2ccco2)nc2ccccc12)c1c(N)n(Cc2ccccc2)c(=O)[nH]c1=O	15	-7	4	36*	-35
Cc1cc(C)cc(N(CC(=O)N2CCCCCC2)S(C)(=O)=O)c1	36*	0	-1	-3	1
C[C@H](CO)N1C[C@H](C)[C@@H](CN(C)S(=O)(=O)c2ccccc2F)Oc2ncc(C#Cc3cccnc3)cc2C1=O	36*!	2	nt	-3	nt
CCC1=NN(C(=O)c2ccc(Cl)cc2)C(O)(c2ccc(C)cc2)C1 (configuration not stated)	48*	0	2	3	4
